Laboratory results published in ChEMBL document CHEMBL1125383, “Benzazepinone calcium channel blockers. 4. Structure-activity overview and intracellular binding site” (J Med Chem, 1992).

Key:
[1] = biological target: T1, Voltage-gated L-type calcium channel (Rattus norvegicus, UniProt P22002+Q02485+P27732); assay: Percentage decrease in blood pressure at a dose of 135 uM/kg for 12-18 hr in spontaneously hypertensive rats.; assay type: functional, tissue-based
In short: (§1)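 Spontaneously hypertensive rats, n = 5, given 135 µmol/kg orally; systolic pressure recorded directly; maximum percent fall from predrug control noted within 0-6, 6-12 and 12-18 h windows after dosing; mean of five rats.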

[2] = Concentration required to cause 50% relaxation of maximal contraction in circumferential rabbit aorta strips in response to KCl (100 mM); assay type: functional, tissue-based, Oryctolagus cuniculus
[3] = Partition coefficient (logP); assay type: physicochemical; conditions: octanol/water
[4] = biological target: T1, Voltage-gated L-type calcium channel; assay: Percentage decrease in blood pressure at a dose of 135 uM/kg for 0-6 h in spontaneously hypertensive rats.; assay type: functional, tissue-based; in short: as §1
[5] = biological target: T1, Voltage-gated L-type calcium channel; assay: Percentage decrease in blood pressure at a dose of 135 uM/kg for 6-12 hr in spontaneously hypertensive rats.; assay type: functional, tissue-based; in short: as §1

| IC50 ([2]; Oryctolagus cuniculus, Aorta) [nM] | logP [3] | IC50 [2] [nM] | SMILES | Decrease in blood pressure [1] [%] | Decrease in blood pressure [4] [%] | Decrease in blood pressure [5] [%] |
| --- | --- | --- | --- | --- | --- | --- |
| 100 | 4.6 |  | C=CC[C@H]1C(=O)N(CCN(C)C)c2cccc(C(F)(F)F)c2C[C@H]1c1ccc(OC)cc1 | 29 | 24 |  |
|  | 2.2 |  | CCOC(=O)c1cccc2c1C[C@@H](c1ccc(OC)cc1)[C@@H](OC(C)=O)C(=O)N2CCN(C)C | 5 | 4 | 6 |
|  | 3.3 |  | C=CC[C@H]1C(=O)N(CCN(C)C)c2ccccc2C[C@H]1c1ccc(OC)cc1 | 18 | 25 | 23 |
| 73 |  |  | COc1ccc([C@@H]2Cc3c(cccc3C(F)(F)F)N(CCN(C)CCCCc3ccccc3)C(=O)[C@@H]2OC(C)=O)cc1 | 24 | 28 | 23 |
| 170 |  |  | C=CCN(C)CCN1C(=O)[C@H](OC(C)=O)[C@H](c2ccc(OC)cc2)Cc2c1cccc2C(F)(F)F | 25 | 28 | 26 |
| 1100 |  |  | COc1ccc([C@@H]2Cc3c(cccc3C(F)(F)F)N(CCN3CCCC3)C(=O)[C@@H]2C)cc1 | 11 | 8 | 10 |
|  |  |  | CNCCN1C(=O)[C@H](OC(C)=O)[C@H](c2ccc(OCOC)cc2)Cc2c1cccc2C(F)(F)F | 8 | 6 | 8 |
|  |  |  | CNCCN1C(=O)[C@H](OC(C)=O)[C@H](c2ccc(OC)cc2)Cc2c1cccc2C(F)(F)F | 32 | 32 | 34 |
| 39000 |  |  | CNCCN1C(=O)[C@H](OC(C)=O)[C@H](c2ccc(OCCOC)cc2)Cc2c1cccc2C(F)(F)F | 7 | 5 | 5 |
| 3500 | 3.3 |  | COc1ccc([C@@H]2Cc3c(C(=O)OCc4ccccc4)cccc3N(CCN(C)C)C(=O)[C@@H]2OC(C)=O)cc1 | 8 | 4 | 8 |
| 1100 |  |  | COc1ccc([C@@H]2Cc3c(cccc3C(F)(F)F)N(CCCN(C)C)C(=O)[C@@H]2C)cc1 | 24 | 24 | 22 |
| 2400 |  |  | CCc1ccc([C@@H]2Cc3c(cccc3C(F)(F)F)N(CCN(C)C)C(=O)[C@@H]2C)cc1 | 13 | 20 | 14 |
| 85 | 3.4 |  | COc1ccc([C@@H]2Cc3c(ccc(Br)c3OC)N(CCN(C)C)C(=O)[C@@H]2C)cc1 | 14 | 9 | 12 |
|  | 1.9 |  | COc1ccc([C@@H]2Cc3c(OC)cccc3N(CCN(C)C)C(=O)[C@@H]2OC(C)=O)cc1 | 1 | 0 | 0 |
| 190 |  |  | CCCN(C)CCN1C(=O)[C@H](OC(C)=O)[C@H](c2ccc(OC)cc2)Cc2c1cccc2C(F)(F)F | 28 | 27 | 26 |
| 2200 |  |  | COc1ccc([C@@H]2Cc3c(cccc3C(F)(F)F)N(CCN(C)C(C)=O)C(=O)[C@@H]2O)cc1 |  |  |  |
| 3300 |  |  | C#CCN(C)CCN1C(=O)[C@H](OC(C)=O)[C@H](c2ccc(OC)cc2)Cc2c1cccc2C(F)(F)F | 25 | 26 | 25 |
| 730 |  |  | CSc1ccc([C@@H]2Cc3c(cccc3C(F)(F)F)N(CCN(C)C)C(=O)[C@@H]2C)cc1 | 5 | 12 | 8 |
| 160 |  |  | C[C@H]1C(=O)N(CCN(C)C)c2cccc(C(F)(F)F)c2C[C@H]1c1ccc(O)cc1 | 7 | 10 | 5 |
| 76 |  |  | COc1ccc([C@@H]2Cc3c(cccc3C(F)(F)F)N(CCN(C)C)C(=O)[C@@H]2C)cc1 | 22 | 28 | 22 |
| 4200 |  |  | COc1ccc([C@@H]2Cc3c(cccc3C(F)(F)F)N(CCN(C(C)C)C(C)C)C(=O)[C@@H]2C)cc1 | 8 | 14 | 8 |
| 150 |  |  | COc1ccc([C@@H]2Cc3c(cccc3C(F)(F)F)N(CCN(C)C)C(=O)[C@@H]2OC(C)=O)cc1 | 20 | 31 | 27 |

| IC50 ([2]; Oryctolagus cuniculus, Aorta) [nM] | logP [3] | IC50 [2] [nM] | SMILES | Decrease in blood pressure [1] [%] | Decrease in blood pressure [4] [%] | Decrease in blood pressure [5] [%] |
| --- | --- | --- | --- | --- | --- | --- |
| 420 | 2.6 |  | COc1ccc([C@@H]2Cc3c(OC)cccc3N(CCN(C)C)C(=O)[C@@H]2C)cc1 | 8 | 7 | 10 |
|  | 2.4 |  | COc1ccc([C@@H]2Cc3c(Cl)cccc3N(CCN(C)C)C(=O)[C@@H]2OC(C)=O)cc1 | 11 | 9 | 8 |
|  |  |  | COc1ccccc1[C@@H]1Cc2cc(Cl)ccc2N(CCN(C)C)C(=O)[C@@H]1OC(C)=O | 0 | 2 | 2 |
| 2500 | 1.7 |  | COc1ccc([C@@H]2Cc3c(C)cccc3N(CCN(C)C)C(=O)[C@@H]2OC(C)=O)cc1 | 12 | 6 | 10 |
| 950 |  |  | COc1ccc([C@@H]2Cc3c(cccc3C(F)(F)F)N(CCNC(C)C)C(=O)[C@@H]2C)cc1 | 10 | 17 | 15 |
| 340 |  |  | CCC[C@H]1C(=O)N(CCN(C)C)c2ccccc2C[C@H]1c1ccc(OC)cc1 | 12 | 10 | 11 |
|  | 2.1 |  | COc1ccc([C@@H]2Cc3c(cccc3C(F)(F)F)N(CCN(C)C)C(=O)[C@@H]2O)cc1 | 28 | 21 | 26 |
| 6200 |  |  | CNC(=O)CN1C(=O)[C@H](OC(C)=O)[C@H](c2ccc(OC)cc2)Cc2c1cccc2C(F)(F)F | 10 | 13 | 8 |
| 6200 |  |  | COc1ccc([C@@H]2Cc3c(cccc3C(F)(F)F)N(CC[N+](C)(C)C)C(=O)[C@@H]2C)cc1.[I-] | 21 | 25 | 22 |
| 810 |  |  | COc1ccc([C@@H]2Cc3c(cccc3C(F)(F)F)N(CCN(C)C(C)C)C(=O)[C@@H]2C)cc1 | 14 | 18 | 15 |
|  | 2.7 |  | COc1ccc([C@@H]2Cc3cc(C(F)(F)F)ccc3N(CCN(C)C)C(=O)[C@@H]2CC(C)=O)cc1 | 28 | 23 | 28 |
|  |  |  | COc1cccc([C@@H]2Cc3cc(Cl)ccc3N(CCN(C)C)C(=O)[C@@H]2OC(C)=O)c1 | 3 | 5 | 2 |
|  | 1.2 |  | COc1ccc([C@@H]2Cc3cc(OC)ccc3N(CCN(C)C)C(=O)[C@@H]2OC(C)=O)cc1 | 10 | 15 | 8 |
| 330 |  |  | CNc1ccc([C@@H]2Cc3c(cccc3C(F)(F)F)N(CCN(C)C)C(=O)[C@@H]2C)cc1 | 20 | 14 | 18 |
| 3800 |  |  | COc1ccc([C@@H]2Cc3c(cccc3C(F)(F)F)N(CCN(C)C)C(=O)[C@@H]2C)cc1OC | 5 | 3 | 5 |
| 600 | 2 |  | COc1ccc([C@@H]2Cc3cc(SC)ccc3N(CCN(C)C)C(=O)[C@@H]2OC(C)=O)cc1 | 21 | 19 | 20 |
|  | 1.2 |  | COc1ccc([C@@H]2Cc3ccccc3N(CCN(C)C)C(=O)[C@@H]2OC(C)=O)cc1 | 13 | 8 | 8 |
| 360 |  |  | COc1ccc([C@@H]2Cc3c(cccc3C(F)(F)F)N(CC(C)N(C)C)C(=O)[C@@H]2C)cc1 (stereo in doubt; 15l) | 14 | 26 | 17 |
|  |  | 400 | COc1ccc([C@@H]2Cc3c(cccc3C(F)(F)F)N(CC(C)N(C)C)C(=O)[C@@H]2C)cc1 (stereo in doubt; 15m) | 12 |  | 16 |
|  |  | 5900 | COc1ccc([C@@H]2Cc3c(cccc3C(F)(F)F)N(C(C)CN(C)C)C(=O)[C@@H]2C)cc1 (stereo in doubt; 15n) |  | 15 |  |
|  |  | 2300 | COc1ccc([C@@H]2Cc3c(cccc3C(F)(F)F)N(C(C)CN(C)C)C(=O)[C@@H]2C)cc1 (stereo in doubt; 15o) | 16 | 16 | 16 |
